Experimental data: article PMC6318406 (Asian Pacific Journal of Cancer Prevention : APJCP, 2018)
Entries after “also recorded” stand apart in the source; their conditions may differ. Marks after values point to notes of the source that are not given here.

Legend:
Type in all cases: in vivo, rat
[1] = system: lipocalin-2 (LCN-2); experiment: Serum lipocalin-2; details: HCC afflicted rats, 50 mg/kg b.wt orally daily for 5 weeks
How it was run: (§1)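 Female Wistar rats, 170-200 g, 10/group. HCC induced by oral NDEA in 0.9% saline, 20 mg/kg five times weekly for 4 weeks, then 10 mg/kg five times weekly for 1 week. Saline-dosed healthy and untreated HCC groups. Overnight fast after the last dose. Retro-orbital blood drawn under ether and clotted 45 min at room temperature. Serum spun at 1,800 x g for 15 min at 4°C and stored at -20°C. Rat ELISA kits. Mean ± SE; ANOVA with Tukey test.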

[2] = system: pro-caspase 3; experiment: Serum pro-caspase 3 by ELISA in NDEA-induced HCC rats; details: HCC afflicted rats, 50 mg/kg b.wt orally daily for 5 weeks
How it was run: as §1

[3] = system: β-cell leukemia/lymphoma 2 (Bcl-2); experiment: Serum Bcl-2 by ELISA in NDEA-induced HCC rats; details: HCC afflicted rats, 50 mg/kg b.wt orally daily for 5 weeks
How it was run: as §1

[4] = system: hepatocellular carcinoma (HCC) afflicted rats; experiment: Histological examination of liver tissue sections; details: 50 mg/kg b.wt orally daily for 5 weeks, H and E stain
[5] = Oral pharmacokinetic study in HCC-induced rats; details: serum
How it was run: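 HCC induced by oral NDEA (20 mg/kg five times weekly for 4 weeks, then 10 mg/kg for 1 week). Rats (n=6) were fasted 12 h, then given one oral 50 mg/kg dose of free or nanocomposite test compound. Serum was sampled 0.083–24 h, spiked with pyrogallol and extracted into ethyl acetate. Measured by C18 HPLC at 280 nm; non-compartmental analysis, ke from terminal log-linear slope, MRT = AUMC/AUC.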

[6] = Oral pharmacokinetic study in normal rats
[7] = system: endoglin (ENG); experiment: Serum endoglin; details: HCC afflicted rats, 50 mg/kg b.wt orally daily for 5 weeks; mean ± SE
How it was run: as §1

[8] = system: heat shock protein-70 (HSP-70); experiment: Serum heat shock protein-70; details: HCC afflicted rats, 50 mg/kg b.wt orally daily for 5 weeks; mean ± SE
How it was run: as §1

[9] = system: alpha-fetoprotein (AFP); experiment: Serum alpha-fetoprotein; details: HCC afflicted rats, 50 mg/kg b.wt orally daily for 5 weeks; mean ± SE
How it was run: as §1

[10] = normal rats, single dose 50 mg/kg p.o., serum
[11] = normal rats, single dose 50 mg/kg p.o., serum, 50 mg/kg

AUMC last ([5]; HCC-afflicted rats, single dose 50 mg/kg p.o.): 1.55 ± 0.014 µg·mL/h | AUC(0-inf) ([5]; rat, po, 50 mg/kg): 1670 ± 40 ng·h/mL | AUC(0-t) ([5]; rat, po, 50 mg/kg): 1340 ± 194 ng·h/mL | MRT ([5]; rat, po, 50 mg/kg): 1.43 ± 0.34 h | half-life ([5]; rat, po, 50 mg/kg): 1.4 ± 0.32 h | AUMC [6, 10]: 2.03 ± 0.44 µg·mL/h | AUMC last [6, 10]: 1.3 ± 0.13 µg·mL/h | Duration of action ([6]; normal rats, single dose 50 mg/kg p.o., serum concentration-time profile): approximately 1 hr | C max [6, 11]: 1570 ± 108 ng/mL | MRT [6, 11]: 1.063 ± 0.155 h | AUC(0-inf) ([6]; rat, serum, po, 50 mg/kg): 1890 ± 130 ng·h/mL | AUC(0-t) ([6]; rat, serum, po, 50 mg/kg): 1640 ± 45 ng·h/mL | Tmax ([6]; rat, serum, po, 50 mg/kg): 0.46 ± 0.085 h | half-life ([6]; rat, serum, po, 50 mg/kg): 0.62 ± 0.09 h | Cmax ([6]; rat, serum, po, 50 mg/kg, C max, normal rats, single dose 50 mg/kg p.o.): 1590 ng/mL | MRT ([6]; rat, serum, po, 50 mg/kg, MRT, normal rats, single dose 50 mg/kg p.o.): 1.06 h
Structure (SMILES): O=C(O)c1cc(O)c(O)c(O)c1 [GA, 3,4,5-trihydroxy benzoic acid]
Change in serum LCN-2 with respect to the HCC group [1]: -34.8% | Change in serum pro-caspase 3 with respect to the HCC group [2]: -60.5% | Change in serum Bcl-2 with respect to the HCC group [3]: -32.9% | Histopathological findings in liver tissue section [4]: markedly recovered the anaplastic changes in the rat liver tissues; also recorded: congestion in the portal vein, multiple newly formed bile ducts and inflammatory cells infiltration in between at the portal area; also recorded: focal aggregations of mononuclear leucocytes inflammatory cells were detected in the hepatic parenchyma | Serum ENG [7]: 4.16 ± 0.14^b ng/ml | Serum HSP-70 [8]: 43.56 ± 0.8426^b ng/ L | Serum AFP [9]: 41.19 ± 0.83^b ng/ml
